{"data": "Experimental data from different studies", "target": "SRSF protein kinase 1 (SRPK1, Homo sapiens, UniProt Q96SB4)"}
{"Compound": "CS(=O)(=O)N1CCCC(NC(=O)[C@H](CCC2CCCCC2)NC(=O)c2ccc(CNC(=O)c3cnc4ccccn34)cc2)C1 (stereo partly shown)", "test": "cell-free assay, competition with immobilised ligand", "setting": "0.1 µM", "measurement": "remaining binding", "value": "74%"}
{"Compound": "COc1ccc(COc2ccc(Cc3cnc(N)nc3N)cc2OC)cc1", "test": "cell-free assay", "setting": "0.5 µM", "measurement": "remaining signal", "value": "90.4%"}
{"Compound": "CCCCN(CCCC)C(=O)CN1C[C@H](c2cc(OC)c3c(c2)OCO3)[C@@H](C(=O)O)[C@@H]1CC(C)(C)CCC", "test": "cell-free assay, competition with immobilised ligand", "setting": "1 µM", "measurement": "remaining binding", "value": "100%"}
{"Compound": "CCCCNc1ncc2c(-c3ccc(F)cc3)nn(C[C@H]3CC[C@H](N)CC3)c2n1", "test": "target engagement in cells, inhibitor, chemoproteomics", "setting": "20 mM", "measurement": "inhibition", "value": "-21.7%"}
{"Compound": "Cc1ccc(Nc2nccc(N(C)c3ccc4c(C)n(C)nc4c3)n2)cc1S(N)(=O)=O", "test": "enzyme activity, inhibitor", "setting": "0.3 µM", "measurement": "inhibition", "value": "-7%"}
{"Compound": "Cc1ccc(NC(=O)c2ccc(C)c(C(F)(F)F)c2)cc1C#Cc1nn(C2CCC(O)CC2)c2ncnc(N)c12 (stereo not shown)", "test": "cell-free assay", "setting": "10 µM", "measurement": "remaining signal", "value": "106%"}
{"Compound": "CC(C)c1ccc(NC(=O)c2cccs2)c(-c2nc3ccccc3[nH]c2=O)c1", "test": "enzyme activity, inhibitor", "setting": "1 µM", "measurement": "activity vs control", "value": "100%"}
{"Compound": "c1ccc(CNc2nc(N3CCOc4ccccc43)nc3c2CCCC3)cc1", "test": "target engagement in cells, inhibitor, chemoproteomics", "setting": "20 mM", "measurement": "inhibition", "value": "4.3%"}
{"Compound": "Cn1c(=O)n(-c2ccc(C(C)(C)C#N)cc2)c2c3cc(-c4cnc5ccccc5c4)ccc3ncc21", "test": "enzyme activity, inhibitor", "setting": "10 µM", "measurement": "remaining activity", "value": "106%"}
{"Compound": "CNC(=O)c1ccc(Nc2ncc(C(F)(F)F)c(NCc3nccnc3N(C)S(C)(=O)=O)n2)cc1", "test": "cell-free assay, competition with immobilised ligand", "setting": "0.1 µM", "measurement": "remaining binding", "value": "51%"}
{"Compound": "CCN(CC)c1ccc(C2=NNC(=O)CC2C)cc1[N+](=O)[O-] (stereo not shown)", "test": "enzyme activity, inhibitor", "setting": "10 µM", "measurement": "remaining activity", "value": "94%"}
{"Compound": "CCCOc1ccc(OC)c(F)c1C(=O)c1ccc(C(=O)N[C@@H]2CNC[C@H]2NC(=O)c2ccc3[nH]ncc3c2)cc1", "test": "enzyme activity, inhibitor", "setting": "10 µM", "measurement": "remaining activity", "value": "97%"}
{"Compound": "COc1cc(Cl)c(C(=O)N[C@@H](CN[C@H]2CC[C@@H](N)CC2)Cc2ccc(C#N)cc2)cc1-c1ccc(CN[C@H](C)c2ccc(C)cc2)o1", "test": "enzyme activity, inhibitor", "setting": "1 µM", "measurement": "remaining activity", "value": "99%"}
{"Compound": "CN(c1ncccc1CNc1nc(Nc2ccc3c(c2)CC(=O)N3)ncc1C(F)(F)F)S(C)(=O)=O", "test": "enzyme activity, inhibitor", "setting": "1 µM", "measurement": "inhibition", "value": "33.5%"}
{"Compound": "Cc1ccc(C(=O)Nc2ccc(CN3CCN(C)CC3)c(C(F)(F)F)c2)cc1C#Cc1cnc2cccnn12", "test": "enzyme activity, inhibitor", "setting": "23.5 nM", "measurement": "remaining activity", "value": "98%"}
{"Compound": "Cc1sc(C(=O)NC2COC2)cc1-n1cc(NC(=O)Nc2c(F)cccc2Cl)cn1", "test": "enzyme activity, inhibitor", "setting": "10 µM", "measurement": "remaining activity", "value": "96.9%"}
{"Compound": "CNC(=O)c1cc(Oc2ccc(NC(=O)Nc3ccc(Cl)c(C(F)(F)F)c3)cc2)ccn1", "test": "enzyme activity, inhibitor", "setting": "0.3 µM", "measurement": "inhibition", "value": "-2%"}
{"Compound": "Oc1cccc(-c2nc(N3CCOCC3)c3oc4ncccc4c3n2)c1", "test": "enzyme activity, inhibitor", "setting": "10 µM", "measurement": "remaining activity", "value": "116%"}
{"Compound": "N#CC1(c2ccccn2)CCN(Cc2cc(C(=O)N3CCCC3)c(=O)n3ccccc23)CC1", "test": "cell-free assay, competition with immobilised ligand", "setting": "1 µM", "measurement": "remaining binding", "value": "85%"}
{"Compound": "N#CCCc1ccc2c(c1)-c1[nH]c3ccc([N+](=O)[O-])cc3c1CC(=O)N2", "test": "cell-free assay", "setting": "0.5 µM", "measurement": "remaining signal", "value": "107%"}
{"Compound": "CCN(CC)CCNC(=O)c1c(C)[nH]c(/C=C2\\C(=O)Nc3ccc(F)cc32)c1C", "test": "enzyme activity, inhibitor", "setting": "10 µM", "measurement": "inhibition", "value": "9%"}
{"Compound": "O=C(NS(=O)(=O)c1ccc(NCC2CCOCC2)c([N+](=O)[O-])c1)c1ccc(N2CCN(Cc3ccc(C(F)(F)F)cc3-c3ccc(Cl)cc3)CC2)cc1Oc1cnc2[nH]ccc2c1", "test": "cell-free assay, competition with immobilised ligand", "setting": "1 µM", "measurement": "remaining binding", "value": "100%"}
{"Compound": "O=C(Nc1cnn(-c2csc(C(=O)NC3COC3)c2)c1)Nc1c(F)cccc1Cl", "test": "enzyme activity, inhibitor", "setting": "5 µM", "measurement": "remaining activity", "value": "104%"}
{"Compound": "COc1cc2ncnc(Nc3ccc(Oc4ccccc4)c(C)c3C)c2cc1OC", "test": "enzyme activity, inhibitor", "setting": "1 µM", "measurement": "inhibition", "value": "1%"}
{"Compound": "O=C(N1CCS(=O)(=O)CC1)N1C[C@H](c2ccc(OC(F)(F)F)cc2)C[C@H](c2nc(C3CC3)no2)C1", "test": "cell-free assay, competition with immobilised ligand", "setting": "1 µM", "measurement": "remaining binding", "value": "100%"}
{"Compound": "CC(C)(C)C(=O)c1sc(NC2CCCCC2)nc1N", "test": "enzyme activity, inhibitor", "setting": "10 µM", "measurement": "remaining activity", "value": "92%"}
{"Compound": "COc1cc(/C=C/C(=O)CC(=O)/C=C/c2ccc(O)c(OC)c2)ccc1O", "test": "enzyme activity, inhibitor", "setting": "1 µM", "measurement": "activity vs control", "value": "57%"}
{"Compound": "FC(F)(F)Oc1cccc(-c2cnc3ccc(-c4ccncc4)nn23)c1", "test": "enzyme activity, inhibitor, radiometric", "setting": "1 µM", "measurement": "activity vs control", "value": "95%"}
{"Compound": "C[C@@H]1CN(c2cc(-c3nn(C)c4ccc(OC5(C)CC5)cc34)ncn2)C[C@H](C)O1", "test": "cell-free assay, competition with immobilised ligand", "setting": "1 µM", "measurement": "remaining binding", "value": "88%"}
{"Compound": "COc1cc2ncnc(Nc3ccc(F)c(Cl)c3)c2cc1OCCCN1CCOCC1", "test": "cell-free assay", "setting": "0.5 µM", "measurement": "remaining signal", "value": "98.3%"}
{"Compound": "CC(C)(C)c1nc2c(s1)c1nc(N)ncc1c1ccc(NS(=O)(=O)c3c(F)cccc3F)c(F)c12", "test": "enzyme activity, inhibitor, radiometric", "setting": "1 µM", "measurement": "remaining activity", "value": "99%"}
{"Compound": "COc1cc(Nc2cnc(C#N)c(O[C@H](C)CN(C)C)n2)ncc1-c1cnn(C)c1", "test": "enzyme activity, inhibitor, radiometric", "setting": "1 µM", "measurement": "remaining activity", "value": "89%"}
{"Compound": "CC(C1CC1)n1cnc2c(NCc3cccc(C(F)(F)F)c3)nc(NCCN(C)C)nc21 (stereo not shown)", "test": "enzyme activity, inhibitor", "setting": "5 µM", "measurement": "inhibition", "value": "> 50%"}
{"Compound": "O=C(NCc1ncc(C(F)(F)F)cc1Cl)c1ccc2c(c1)C1(CCS(=O)(=O)CC1)[C@H](C1CC1)N2S(=O)(=O)c1ccc(F)cc1", "test": "cell-free assay, competition with immobilised ligand", "setting": "1 µM", "measurement": "remaining binding", "value": "72%"}
